High-throughput results (PubChem BioAssay)
Pf Dd2 growth: P. falciparum Dd2 growth inhibitors, primary screen, SYBR Green fluorescence, single dose replicates | 72 h; hits give low values | activity change, % at 10 µM | 94,000 compounds, 2.3% hits | AID 1159554, 2015; in the data active = activity change below about -80%; inconclusive = no clear call, values can overlap the other calls
T cruzi growth-1: T. cruzi intracellular proliferation inhibitors, primary screen, cell-based, beta-gal Tulahuen parasites, NIH3T3 host, luminescence; T. cruzi beta-gal in NIH3T3, GalScreen luminescence, 90 h; inhibition, % at 8.34 µM; 77,000 compounds, 5.9% hits;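 active = mean inhibition above about 93%, with at least 55% of replicates each passing it, limit read from the data, passing the limit was not always enough; inconclusive = only one of those two conditions holds; inactive = neither condition holds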
IDH1 mut inh: inhibitors of IDH1 R132H reductase, primary screen, biochemical, plate reader, single point; Isocitrate dehydrogenase [NADP] cytoplasmic (Homo sapiens), O75874; diaphorase/resazurin fluorescence, 60 min; inhibition, % at 10 µM; 70,000 compounds, 0.18% hits; AID 624101, 2012; in the data active = inhibition above about 34%; inconclusive = no clear call, values can overlap the other calls; inactive = below about 11%;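 also: 0% = DMSO and 100% = no enzyme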
KDM4C inh: inhibitors of GASC-1 (KDM4C) histone demethylase, primary screen, biochemical, single concentration HTS | 96,000 compounds, 0.15% hits | GST-KDM4C 2-372, H3K9me3 peptide, LANCE TR-FRET | inhibition, % at 12.5 µM | Lysine-specific demethylase 4C (Homo sapiens), Q9H3R0 | AID 720574, 2013;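 active = mean replicate inhibition above about 25%, with at least 55% of replicates also reaching it, limit read from the data, passing the limit was not always enough; inconclusive = only one of those two conditions met; inactive = neither condition met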
Target sequence (Q9H3R0 2-372 limits assumed): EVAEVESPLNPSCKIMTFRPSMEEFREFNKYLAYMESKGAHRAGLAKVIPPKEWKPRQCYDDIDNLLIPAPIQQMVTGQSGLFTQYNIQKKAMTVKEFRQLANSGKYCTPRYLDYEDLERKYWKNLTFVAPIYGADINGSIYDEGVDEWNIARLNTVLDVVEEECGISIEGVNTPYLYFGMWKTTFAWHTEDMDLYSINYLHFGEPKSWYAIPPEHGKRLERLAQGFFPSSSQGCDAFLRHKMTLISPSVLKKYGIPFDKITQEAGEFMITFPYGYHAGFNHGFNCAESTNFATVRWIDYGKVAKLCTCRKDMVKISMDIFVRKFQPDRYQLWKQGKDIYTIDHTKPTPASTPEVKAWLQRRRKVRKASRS
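material = GST-tagged GASC-1 (JMJD2C) catalytic fragment, aa 2-372 | amount = enzyme final amount 10 nM | medium = HEPES buffer, pH 7.5, plus ascorbate | also added = H3K9me3 peptide substrate, Fe(II), 2-oxoglutarate | dosing = single dose | times = 30 min demethylation and 1 h detection at room temperature | detection = LANCE TR-FRET | read-out basis = Fall in 671/618 emission ratio as inhibition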
T cruzi growth-2: T. cruzi intracellular proliferation inhibitors, confirmation, cell-based, NIH3T3 host, beta-gal parasite, luminescence, cherry-pick. shares compounds with T cruzi growth-1. T. cruzi beta-gal in NIH3T3, GalScreen luminescence, 90 h. inhibition, % at 8.35 µM. 5,600 compounds, 72% hits. AID 651739, 2012;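 active = mean replicate inhibition above about 95% and at least 55% of replicates individually reaching it, limit read from the data; inconclusive = only one of the two criteria is met; inactive = neither criterion is met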
T cruzi growth-3: inhibitors of intracellular T. cruzi replication, confirmation, NIH3T3 host cells, beta-gal parasites, cherry-pick, set 2; shares compounds with T cruzi growth-1; inhibition, % at 2.09 µM; 5,600 compounds, 21% hits; T. cruzi beta-gal in NIH3T3, GalScreen luminescence, 90 h;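 active = mean inhibition above about 95%, with at least 55% of replicates also reaching it, limit read from the data; inconclusive = meets just one of the two conditions; inactive = meets neither condition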;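 also: plate controls were neutral control median for no effect and positive control median for full effect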
NIH3T3 tox: cytotoxicity in mouse NIH/3T3 fibroblasts, confirmation, cytotoxicity control for T. cruzi proliferation inhibitor project, cell-based, cherry-pick, single point; shares compounds with T cruzi growth-1; NIH/3T3 viability, CellTiter-Glo ATP luminescence, 90 h; cytotoxicity (signal decrease), % at 8.35 µM; 5,600 compounds, 14% hits;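 active = mean signal decrease across replicates above about 35% based on untreated-well scatter, with enough replicates individually passing, limit read from the data; inconclusive = no rule stated though some were filed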;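 also: 0% = median of neutral control wells and 100% = median of positive control wells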
3T3 cytotox 2: NIH/3T3 fibroblast cytotoxicity, confirmation, cytotoxicity control, cell-based, cherry-pick, single point, set 2; shares compounds with T cruzi growth-1; NIH/3T3 viability, CellTiter-Glo ATP luminescence, 90 h; inhibition, % at 24.9 µM; 5,600 compounds, 56% hits; AID 651744, 2012;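 active = mean loss of cell viability signal at or above a set limit, and enough replicates individually reaching it; inconclusive = meets only the mean limit or only the replicate share; inactive = meets neither condition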;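 also: 0% = median of neutral control wells and 100% = median of positive control wells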
* hit, by the source's call; ? = inconclusive; / = not tested or not shown. Rows were chosen to be rich in hits. Some 5.9% of all compounds tested hit in one or more screens of this group.

SMILES	Pf Dd2 growth	T cruzi growth-1	IDH1 mut inh	KDM4C inh	T cruzi growth-2	T cruzi growth-3	NIH3T3 tox	3T3 cytotox 2
C[C@H]1CN([C@@H](C)CO)C(=O)c2cc(C3=CCCC3)cnc2O[C@H]1CN(C)C(=O)Nc1ccc(C(F)(F)F)cc1	-35	52	/	2	/	/	/	/
C[C@@H]1CN([C@@H](C)CO)C(=O)Cc2cc(N(C)C)ccc2O[C@H]1CN(C)Cc1ccc(Oc2ccccc2)cc1	5	111*	0	7	91	115*	7	106*
CNC[C@H]1Oc2cc(C#Cc3ccncc3)ccc2S(=O)(=O)N([C@@H](C)CO)C[C@H]1C	-26	/	2	7	/	/	/	/
COc1ccc(C#Cc2ccc3c(c2)[C@@H]2[C@@H](CCN2C(=O)c2ccccc2F)[C@H](CO)N3)cc1	-33	100*	/	0	93	19	-15	9
C[C@@H]1CCCCO[C@@H](CN(C)C(=O)c2ccccc2)[C@@H](C)CN([C@H](C)CO)C(=O)c2cc(NC(=O)Nc3ccc(C(F)(F)F)cc3)ccc2O1	2	117	-1	0	/	/	/	/
Cc1ccccc1S(=O)(=O)N1CC[C@@H]2[C@@H](CO)Nc3ccc(-c4ccc(C#N)cc4)cc3[C@@H]21	4	?	/	-5	97*	71	66*	92*
C[C@H](CO)N1C[C@H](C)[C@@H](CN(C)S(=O)(=O)c2ccc(F)cc2)Oc2ccc(NS(=O)(=O)c3ccc(Cl)cc3)cc2CC1=O	-50	7	2	-1	/	/	/	/
O=C(C[C@H]1CC[C@@H]2[C@H](COC[C@H](O)CN2Cc2ccc3c(c2)OCO3)O1)Nc1ccc(-c2ccccc2)cc1	-14	112*	/	1	106*	35	5	50*
C[C@H](CO)N1C[C@H](C)[C@H](CN(C)Cc2ccc(C(F)(F)F)cc2)OCCCC[C@H](C)Oc2ccc(NC(=O)Nc3cccc4ccccc34)cc2C1=O	26	126	/	-2	/	/	/	/
C[C@@H]1CN([C@H](C)CO)C(=O)c2cccc(NC(=O)Nc3ccc(F)cc3)c2O[C@@H]1CN(C)Cc1ccc(-c2ccccc2)cc1	-34	?	/	-2	105*	75	32	71*
C[C@H]1CN([C@@H](C)CO)C(=O)c2cccc(N(C)C)c2O[C@@H]1CN(C)C(=O)Nc1ccc(C(F)(F)F)cc1	-15	40	-1	-1	/	/	/	/
N#Cc1ccc(-c2ccc3c(c2)[C@H]2[C@H](CCN2C(=O)c2ccc4c(c2)OCO4)[C@H](CO)N3)cc1	-21	25	/	-3	/	/	/	/
C[C@H](CO)N1C[C@H](C)[C@@H](CN(C)C(=O)Nc2ccc(F)cc2)Oc2c(NC(=O)Nc3cccc4ccccc34)cccc2C1=O	-43	92	-1	1	/	/	/	/
C[C@@H]1CN([C@H](C)CO)C(=O)c2cc(NC(=O)Nc3ccc(F)cc3)ccc2O[C@@H]1CN(C)Cc1ccc(Oc2ccccc2)cc1	-14	?	0	1	96*	30	34	106*
C[C@@H]1CCCCO[C@@H](CN(C)Cc2ccc(Cl)c(Cl)c2)[C@@H](C)CN([C@H](C)CO)C(=O)c2cc(NS(=O)(=O)c3cccs3)ccc2O1	4	115*	1	-1	97*	84	-4	50*
O=C(NC1CCCC1)N1CCCCN2[C@H](CO)[C@@H](c3ccc(-c4ccccc4)cc3)[C@H]2C1	1	61	/	-3	/	/	/	/
C/C=C/c1ccc([C@H]2[C@H](CO)N3CCCCN(S(=O)(=O)c4ccc(OC)cc4)C[C@@H]23)cc1	6	100*	/	-1	108*	90	30	102*
Cc1ccccc1-c1ccc([C@H]2[C@H]3CN(C(=O)Nc4cccc(F)c4)CCCCN3[C@H]2CO)cc1	-29	92	/	1	/	/	/	/
C[C@H](CO)N1C[C@H](C)[C@H](CN(C)C(=O)c2cccc(F)c2)Oc2cc(-c3ccncc3)ccc2S1(=O)=O	-43	109*	6	0	89	80	3	28
C[C@H](CO)N1C[C@H](C)[C@@H](CN(C)S(=O)(=O)c2ccccc2)OCCCC[C@H](C)Oc2ccc(NS(=O)(=O)c3ccc(Cl)cc3)cc2C1=O	-4	114*	/	25	101*	67	30	9
O=C(Cc1ccccn1)NCC[C@@H]1CC[C@@H](NC(=O)Nc2ccccc2)[C@@H](CO)O1	9	19	0	0	/	/	/	/
C[C@@H]1CN([C@H](C)CO)C(=O)c2cc(C#Cc3ccccc3F)cnc2O[C@H]1CN(C)C(=O)Cc1ccccc1	-8	102	-5	2	/	/	/	/
Cc1ccc(S(=O)(=O)N(C)C[C@H]2Oc3ccc(NC(=O)Nc4ccccc4)cc3CC(=O)N([C@H](C)CO)C[C@H]2C)cc1	-59	13	0	0	/	/	/	/
C/C=C/c1ccc2c(c1)O[C@H](CN(C)C(=O)Nc1ccc(C(F)(F)F)cc1)[C@H](C)CN([C@H](C)CO)S2(=O)=O	-1	100*	-3	0	96*	90	38*	90*
C[C@@H]1CN([C@@H](C)CO)C(=O)c2cc(NS(=O)(=O)c3ccccc3)ccc2O[C@@H]1CN(C)Cc1ccc(C(F)(F)F)cc1	19	73	0	-2	/	/	/	/
C[C@@H]1CCCCO[C@@H](CN(C)S(=O)(=O)c2ccccc2)[C@H](C)CN([C@@H](C)CO)C(=O)c2cc(NC(=O)Nc3ccc(C(F)(F)F)cc3)ccc2O1	-75	109*	/	2	104*	115*	13	1
CCC(=O)N1CCCCN2[C@H](C1)[C@@H](c1ccc(C#Cc3ccccc3)cc1)[C@@H]2CO	-5	94	/	0	/	/	/	/
Cn1cnc(S(=O)(=O)N[C@@H]2C=C[C@@H](CC(=O)Nc3ccc(-c4ccccc4)cc3)O[C@@H]2CO)c1	-16	-32	0	0	/	/	/	/
C[C@@H]1CN([C@H](C)CO)C(=O)c2c(c3ccccc3n2C)-c2ccccc2CO[C@H]1CN(C)C	28	106*	-3	1	86	-26	-7	14
C[C@@H]1CCCCO[C@@H](CN(C)C(=O)C2CCCCC2)[C@H](C)CN([C@H](C)CO)C(=O)c2cc(N(C)C)ccc2O1	8	?	-1	6	3	-6	-9	-4
